Test results from ChEMBL document CHEMBL1122273, “5-sulfamoylorthanilic acids, a sulfonamide series with salidiuretic activity” (J Med Chem, 1983).
The source made the active and inactive calls. The rule behind the calls is not given here.

Organism: Rattus norvegicus
Assay: Saluretic activity in the rat measured as concentration of K+ in urine
Type: functional
Details: not given
In short: (§1)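 Rats deprived of food 24 h, water ad libitum, dosed 50 mg/kg by stomach tube as suspension in 2% starch, no extra water load. Groups of three in diuresis funnels; urine over first 5 h collected. Na⁺ and K⁺ by flame photometry, Cl⁻ argentometrically; expressed as mequiv/kg.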

Compound	Saluretic activity [m equiv 5hr-1 kg-1]
CCCS(=O)(=O)c1cc(NCc2ccco2)c(S(=O)(=O)[O-])cc1S(N)(=O)=O.[Na+]	1.3
CNS(=O)(=O)c1cc(S(=O)(=O)[O-])c(NCc2ccco2)cc1N(C)c1ccccc1.[K+]	1.4
NS(=O)(=O)c1cc(S(=O)(=O)[O-])c(NCc2ccco2)cc1NCc1ccccc1.[K+]	0.6
COc1ccccc1CNc1cc(Cl)c(S(N)(=O)=O)cc1S(=O)(=O)[O-].[Na+]	0.3
NS(=O)(=O)c1cc(S(=O)(=O)[O-])c(Cl)cc1NCc1ccco1.[Na+]	0.9
NS(=O)(=O)c1cc(S(=O)(=O)[O-])c(NCc2ccco2)cc1Oc1ccccc1.[K+]	1.5
Cc1ccccc1Nc1cc(NCc2ccco2)c(S(=O)(=O)[O-])cc1S(N)(=O)=O.[Na+]	1
CCOCCNc1cc(Cl)c(S(N)(=O)=O)cc1S(=O)(=O)[O-].[Na+]	0.2

Tested on: Canis familiaris
Assay: Salidiuretic activity on the basis of the 1.56 mg/Kg perorally dog assay; compound was found to be highly active
Type: functional, organism-based
Details: Canis lupus familiaris; Urine

Compound	Saldiuretic activity
NS(=O)(=O)c1cc(S(=O)(=O)O)c(NCc2ccco2)cc1Oc1ccccc1	Active

Organism: Rattus norvegicus
Assay: Diuretic activity in the rats, determined by a modified Lipschitz test
Type: functional, Urine
Details: not given
In short: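 Modified Lipschitz test: rats deprived of water 24 h, grouped in threes of similar weight in diuresis funnels. Oral dose of 50 mg/kg, suspended in 2% starch solution, by stomach tube.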

Compound	Diuretic activity [mL/kg]
CCCS(=O)(=O)c1cc(NCc2ccco2)c(S(=O)(=O)[O-])cc1S(N)(=O)=O.[Na+]	2.9
CNS(=O)(=O)c1cc(S(=O)(=O)[O-])c(NCc2ccco2)cc1N(C)c1ccccc1.[K+]	1.3
NS(=O)(=O)c1cc(S(=O)(=O)[O-])c(NCc2ccco2)cc1NCc1ccccc1.[K+]	1
COc1ccccc1CNc1cc(Cl)c(S(N)(=O)=O)cc1S(=O)(=O)[O-].[Na+]	0.2
NS(=O)(=O)c1cc(S(=O)(=O)[O-])c(Cl)cc1NCc1ccco1.[Na+]	0.5
NS(=O)(=O)c1cc(S(=O)(=O)[O-])c(NCc2ccco2)cc1Oc1ccccc1.[K+]	1.8
Cc1ccccc1Nc1cc(NCc2ccco2)c(S(=O)(=O)[O-])cc1S(N)(=O)=O.[Na+]	0.6
CCOCCNc1cc(Cl)c(S(N)(=O)=O)cc1S(=O)(=O)[O-].[Na+]	0.4

Tested on: Rattus norvegicus
Assay: Salidiuretic activity on the basis of the 50 mg/kg perorally rat assay; Compound was highly active
Type: functional, organism-based
Parameters: dose 50 mg/kg
Details: Urine

Compound	Saldiuretic activity
CN(c1ccccc1)c1cc(NCc2ccco2)c(S(=O)(=O)O)cc1S(N)(=O)=O	Active

Tested on: Canis familiaris
Assay: Salidiuretic activity on the basis of the 1.56 mg/Kg perorally dog assay; Compound was highly active
Type: functional, organism-based
Details: Canis lupus familiaris; Urine

Compound	Saldiuretic activity
CN(c1ccccc1)c1cc(NCc2ccco2)c(S(=O)(=O)O)cc1S(N)(=O)=O	Active

Organism: Rattus norvegicus
Assay: Saluretic activity in the rat measured as concentration of chloride in urine
Type: functional
Details: not given
In short: as §1

Compound	Saluretic activity [m equiv 5hr-1 kg-1]
CCCS(=O)(=O)c1cc(NCc2ccco2)c(S(=O)(=O)[O-])cc1S(N)(=O)=O.[Na+]	2.4
CNS(=O)(=O)c1cc(S(=O)(=O)[O-])c(NCc2ccco2)cc1N(C)c1ccccc1.[K+]	1.8
NS(=O)(=O)c1cc(S(=O)(=O)[O-])c(NCc2ccco2)cc1NCc1ccccc1.[K+]	1.2
COc1ccccc1CNc1cc(Cl)c(S(N)(=O)=O)cc1S(=O)(=O)[O-].[Na+]	0.1
NS(=O)(=O)c1cc(S(=O)(=O)[O-])c(Cl)cc1NCc1ccco1.[Na+]	1
NS(=O)(=O)c1cc(S(=O)(=O)[O-])c(NCc2ccco2)cc1Oc1ccccc1.[K+]	7.1
Cc1ccccc1Nc1cc(NCc2ccco2)c(S(=O)(=O)[O-])cc1S(N)(=O)=O.[Na+]	0.6
CCOCCNc1cc(Cl)c(S(N)(=O)=O)cc1S(=O)(=O)[O-].[Na+]	0.2

Organism: Rattus norvegicus
Assay: Saluretic activity in the rat measured as concentration of Na+ in urine
Type: functional
Details: not given
In short: as §1

Compound	Saluretic activity [m equiv 5hr-1 kg-1]
CCCS(=O)(=O)c1cc(NCc2ccco2)c(S(=O)(=O)[O-])cc1S(N)(=O)=O.[Na+]	1.8
CNS(=O)(=O)c1cc(S(=O)(=O)[O-])c(NCc2ccco2)cc1N(C)c1ccccc1.[K+]	1.2
NS(=O)(=O)c1cc(S(=O)(=O)[O-])c(NCc2ccco2)cc1NCc1ccccc1.[K+]	0.8
COc1ccccc1CNc1cc(Cl)c(S(N)(=O)=O)cc1S(=O)(=O)[O-].[Na+]	0.1
NS(=O)(=O)c1cc(S(=O)(=O)[O-])c(Cl)cc1NCc1ccco1.[Na+]	0.5
NS(=O)(=O)c1cc(S(=O)(=O)[O-])c(NCc2ccco2)cc1Oc1ccccc1.[K+]	5
Cc1ccccc1Nc1cc(NCc2ccco2)c(S(=O)(=O)[O-])cc1S(N)(=O)=O.[Na+]	0.7
CCOCCNc1cc(Cl)c(S(N)(=O)=O)cc1S(=O)(=O)[O-].[Na+]	0.2

Tested on: Rattus norvegicus
Assay: Salidiuretic activity on the basis of the 50 mg/kg perorally rat assay; compound was found to be highly active
Type: functional, organism-based
Parameters: dose 50 mg/kg
Details: Urine

Compound	Saldiuretic activity
NS(=O)(=O)c1cc(S(=O)(=O)O)c(NCc2ccco2)cc1Oc1ccccc1	Active
